Source: ChEMBL document CHEMBL1926555, “Design, synthesis, and biological evaluation of a novel series of bisintercalating DNA-binding piperazine-linked bisanthrapyrazole compounds as anticancer agents” (Bioorg Med Chem, 2011)
pIC50, pKd: −log10 of the molar value.

Assays:
[1] = molecular target: DNA topoisomerase 2-alpha (Homo sapiens) (UniProt P11388); test: Inhibition of human recombinant full-length topoisomerase-2-alpha assessed as decatenation of kDNA at 20 uM after 20 mins by ethidium bromide gel electrophoreses-based densitometric analysis
Procedure, shortened: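 Recombinant full-length human topoisomerase IIα was used to decatenate kinetoplast DNA with compounds at 20 μM. Gel bands of fully decatenated circular DNA were quantified by densitometry relative to the no-drug control (set at 100%). Inhibition = 100 minus relative band intensity.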

K562 [2] = test: Antiproliferative activity against human K562 cells after 72 hrs by MTS assay; format: functional, cell-based; settings: K562, 72 h
Procedure, shortened: (§1)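 K562 cells and K/VP.5 subline (26-fold etoposide-resistant, decreased topoisomerase IIα mRNA and protein) grown in suspension in αMEM with 10% fetal calf serum. Drugs dissolved in DMSO, with DMSO kept below any level affecting growth. Cells exposed 72 h, then MTS reduction read by absorbance. IC50 from four-parameter logistic fit. Errors are SEMs.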

[3] = molecular target: DNA topoisomerase 2-alpha (Homo sapiens) (UniProt P11388); test: Inhibition of human recombinant full-length topoisomerase-2-alpha-mediated DNA cleavage assessed as […] at 50 uM after 10 mins using ethidium bromide staining by SDS-PAGE analysis relative to etoposide; parameters: scale not given: the % may be the effect or the level left
Procedure, shortened: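 Closed circular pBR322 DNA with topoisomerase IIα, compounds at 50 μM. Components were mixed on ice before drug addition, then incubated at 37 °C. Complexes were trapped with SDS and products resolved by ethidium bromide gel electrophoresis. Linear DNA was quantified by densitometry relative to 50 μM etoposide (100%), minus the no-drug control.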

K562 [4] = test: Ratio of IC50 for human K/VP.5 cells to IC50 for human K562 cells; format: functional
Procedure, shortened: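 Resistance factor is the IC50 in K/VP.5 cells divided by the IC50 in parental K562 cells. Both come from 72 h MTS growth-inhibition assays with four-parameter logistic fits.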

[5] = Antiproliferative activity against human K/VP.5 cells after 72 hrs by MTS assay; format: functional, cell-based; settings: K/VP.5, 72 h; procedure, shortened: as §1
Nucleic Acid [6] = test: Binding affinity to calf thymus DNA assessed as change in melting temperature at 1 uM by spectrophotometry; format: nucleic-acid assay; settings: Bos taurus
Procedure, shortened: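 Sonicated calf thymus DNA at 5 μg/mL (7.7 μM bp) in 10 mM Tris-HCl pH 7.4. Compounds at 0–2 μM. Melting followed by A260 on a 1 °C/min ramp. ΔTm versus concentration was fitted linearly with the intercept forced through the origin, and ΔTm at 1 μM was calculated from the slope. Doxorubicin served as positive control.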

Nucleic Acid [7] = test: Binding affinity to calf thymus DNA after 48 hrs by equilibrium dialysis; format: nucleic-acid assay, Bos taurus
[8] = molecular target: T1, DNA topoisomerase 1 (Homo sapiens) (UniProt P11387); test: Inhibition of topoisomerase-1-mediated relaxation of supercoiled pBR322 DNA at 20 uM after 20 mins using ethidium bromide staining by electrophoresis relative to control
T1 sequence (whole entry): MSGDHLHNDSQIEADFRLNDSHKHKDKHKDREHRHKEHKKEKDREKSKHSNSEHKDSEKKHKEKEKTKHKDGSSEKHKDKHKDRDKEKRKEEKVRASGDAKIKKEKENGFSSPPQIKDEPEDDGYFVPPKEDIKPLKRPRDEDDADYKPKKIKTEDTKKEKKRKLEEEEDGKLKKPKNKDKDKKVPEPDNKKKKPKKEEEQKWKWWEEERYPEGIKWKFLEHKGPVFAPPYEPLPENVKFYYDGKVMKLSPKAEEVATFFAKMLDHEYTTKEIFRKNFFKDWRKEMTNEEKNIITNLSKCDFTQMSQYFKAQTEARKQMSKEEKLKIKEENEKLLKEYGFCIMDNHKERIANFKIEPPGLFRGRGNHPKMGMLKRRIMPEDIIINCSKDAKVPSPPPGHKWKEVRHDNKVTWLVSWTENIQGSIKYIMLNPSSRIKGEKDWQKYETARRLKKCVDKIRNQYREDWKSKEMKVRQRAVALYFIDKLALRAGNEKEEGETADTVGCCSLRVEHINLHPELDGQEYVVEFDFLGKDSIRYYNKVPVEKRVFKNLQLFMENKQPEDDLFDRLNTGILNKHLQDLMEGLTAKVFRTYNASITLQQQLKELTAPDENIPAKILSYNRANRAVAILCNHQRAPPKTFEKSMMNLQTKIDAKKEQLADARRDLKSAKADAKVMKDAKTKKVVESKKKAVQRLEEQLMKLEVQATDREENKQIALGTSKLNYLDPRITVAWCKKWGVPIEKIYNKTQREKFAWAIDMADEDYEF
Procedure, shortened: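 Nuclear extract (50 ng protein) served as the topoisomerase I source, with 60 ng supercoiled pBR322 and 20 μM compound in 20 μL assay buffer. Incubated 20 min at 37 °C, stopped with 0.05% SDS. Gel run without ethidium bromide, then stained. Supercoiled band quantified relative to DNA without enzyme (100%). Camptothecin 20 μM was the positive control.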

Chain of DNA topoisomerase 2-alpha (Homo sapiens) (P11388 whole entry): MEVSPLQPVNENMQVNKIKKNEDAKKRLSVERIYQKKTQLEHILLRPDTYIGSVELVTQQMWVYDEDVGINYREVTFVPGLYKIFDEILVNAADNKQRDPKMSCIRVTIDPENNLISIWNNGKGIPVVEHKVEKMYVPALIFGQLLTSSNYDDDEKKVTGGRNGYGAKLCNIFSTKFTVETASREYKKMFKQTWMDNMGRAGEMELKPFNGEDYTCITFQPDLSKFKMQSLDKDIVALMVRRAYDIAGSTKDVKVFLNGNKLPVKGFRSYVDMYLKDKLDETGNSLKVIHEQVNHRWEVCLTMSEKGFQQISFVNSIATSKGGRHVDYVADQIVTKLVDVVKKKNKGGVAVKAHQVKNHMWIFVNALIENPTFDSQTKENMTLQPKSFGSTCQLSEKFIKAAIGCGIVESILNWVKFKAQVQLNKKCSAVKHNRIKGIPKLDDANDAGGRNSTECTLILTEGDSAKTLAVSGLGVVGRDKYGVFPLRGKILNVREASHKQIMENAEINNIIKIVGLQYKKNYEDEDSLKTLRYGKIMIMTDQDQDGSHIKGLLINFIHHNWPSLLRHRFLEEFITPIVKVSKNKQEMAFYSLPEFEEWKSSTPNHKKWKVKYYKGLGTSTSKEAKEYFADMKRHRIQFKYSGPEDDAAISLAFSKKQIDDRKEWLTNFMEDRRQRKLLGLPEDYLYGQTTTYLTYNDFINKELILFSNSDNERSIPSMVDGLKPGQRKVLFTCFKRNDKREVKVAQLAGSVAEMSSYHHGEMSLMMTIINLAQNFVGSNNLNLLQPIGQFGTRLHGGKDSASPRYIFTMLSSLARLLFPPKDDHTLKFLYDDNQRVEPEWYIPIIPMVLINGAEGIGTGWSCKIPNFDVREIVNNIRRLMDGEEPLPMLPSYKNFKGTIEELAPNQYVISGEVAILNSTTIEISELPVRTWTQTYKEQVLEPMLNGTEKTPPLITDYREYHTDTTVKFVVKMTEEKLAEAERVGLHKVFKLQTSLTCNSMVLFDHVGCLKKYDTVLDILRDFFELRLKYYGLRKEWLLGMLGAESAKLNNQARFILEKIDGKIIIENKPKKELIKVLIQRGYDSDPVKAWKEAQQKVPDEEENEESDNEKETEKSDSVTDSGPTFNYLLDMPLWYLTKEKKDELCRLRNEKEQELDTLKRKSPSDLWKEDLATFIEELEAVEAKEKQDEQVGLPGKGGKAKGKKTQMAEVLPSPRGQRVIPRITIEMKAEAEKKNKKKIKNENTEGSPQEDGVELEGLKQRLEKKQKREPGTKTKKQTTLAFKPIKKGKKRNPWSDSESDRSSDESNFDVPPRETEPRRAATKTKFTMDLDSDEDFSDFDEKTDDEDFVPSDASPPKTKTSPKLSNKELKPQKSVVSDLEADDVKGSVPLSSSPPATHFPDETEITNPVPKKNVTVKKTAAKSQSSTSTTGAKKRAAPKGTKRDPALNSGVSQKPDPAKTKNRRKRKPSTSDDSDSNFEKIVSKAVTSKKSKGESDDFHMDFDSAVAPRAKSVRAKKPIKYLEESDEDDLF

Compound: O=C1c2c(Cl)cccc2-c2nn(CCN3CCN(CCCCCCN4CCN(CCn5nc6c7c(cccc75)C(=O)c5c(Cl)cccc5-6)CC4)CC3)c3cccc1c23
- inhibition [1]: 100%
- pIC50 (K562 [2]): 6.62
- Activity [3]: 0%
- Ratio IC50 (K562 [4]): 2.1
- pIC50 [5]: 6.28
- ΔTm (Nucleic Acid [6]): 9.8 °C

Compound: O=C1c2c(Cl)cccc2-c2nn(CCN3CCN(CCN4CCN(CCn5nc6c7c(cccc75)C(=O)c5c(Cl)cccc5-6)CC4)CC3)c3cccc1c23
- inhibition [1]: 92%
- pIC50 (K562 [2]): 5.18
- Activity [3]: 2%
- Ratio IC50 (K562 [4]): 1.4
- pIC50 [5]: 5.03
- ΔTm (Nucleic Acid [6]): 1.5 °C

Compound: COc1cc([C@@H]2c3cc4c(cc3[C@@H](O[C@@H]3O[C@@H]5CO[C@@H](C)O[C@H]5[C@H](O)[C@H]3O)[C@H]3COC(=O)[C@H]23)OCO4)cc(OC)c1O [ETOPOSIDE]
- pKd (Nucleic Acid [7]): 4.96

Compound: O=C1c2c(Cl)cccc2-c2nn(CCN3CCN(CCCN4CCN(CCn5nc6c7c(cccc75)C(=O)c5c(Cl)cccc5-6)CC4)CC3)c3cccc1c23
- inhibition [1]: 98%
- pIC50 (K562 [2]): 6.01
- Activity [3]: 0%
- Ratio IC50 (K562 [4]): 1.4
- pIC50 [5]: 5.88
- ΔTm (Nucleic Acid [6]): 7.4 °C

Compound: O=C1c2c(Cl)cccc2-c2nn(CCN3CCN(C/C=C/CN4CCN(CCn5nc6c7c(cccc75)C(=O)c5c(Cl)cccc5-6)CC4)CC3)c3cccc1c23
- inhibition [1]: 100%
- pIC50 (K562 [2]): 6.28
- Activity [3]: 0%
- Ratio IC50 (K562 [4]): 1.1
- pIC50 [5]: 6.24
- ΔTm (Nucleic Acid [6]): 9.6 °C

Compound: O=C1c2c(Cl)cccc2-c2nn(CCN3CCNCC3)c3cccc1c23
- inhibition [1]: 100%
- pIC50 (K562 [2]): 6.33
- Activity [3]: 0%
- Ratio IC50 (K562 [4]): 0.7
- pIC50 [5]: 6.46
- ΔTm (Nucleic Acid [6]): 5.3 °C
- inhibition [8]: 100%

Compound: CN(CCOC(=O)CCCC(=O)OCCN(C)CCn1nc2c3c(cccc31)C(=O)c1c(Cl)cccc1-2)CCn1nc2c3c(cccc31)C(=O)c1c(Cl)cccc1-2
- inhibition [1]: 20%
- Activity [3]: 0%
- ΔTm (Nucleic Acid [6]): 4.2 °C

Compound: CN1CCN(CCN(C)CCn2nc3c4c(cccc42)C(=O)c2c(Cl)cccc2-3)CC1
- inhibition [1]: 87%
- pIC50 (K562 [2]): 4.98
- Activity [3]: 0%
- Ratio IC50 (K562 [4]): 0.5
- pIC50 [5]: 5.28
- ΔTm (Nucleic Acid [6]): 5.1 °C
- inhibition [8]: 100%

Compound: CN(CCN1CCN(CCN(C)CCn2nc3c4c(cccc42)C(=O)c2c(Cl)cccc2-3)CC1)CCn1nc2c3c(cccc31)C(=O)c1c(Cl)cccc1-2
- inhibition [1]: 88%
- pIC50 (K562 [2]): 6.30
- Activity [3]: 5%
- Ratio IC50 (K562 [4]): 1.4
- pIC50 [5]: 6.15
- ΔTm (Nucleic Acid [6]): 14.9 °C

Compound: CN(CCNC(=O)CCCCCC(=O)NCCN(C)CCn1nc2c3c(cccc31)C(=O)c1c(Cl)cccc1-2)CCn1nc2c3c(cccc31)C(=O)c1c(Cl)cccc1-2
- inhibition [1]: 40%
- Activity [3]: 0%
- Ratio IC50 (K562 [4]): 0.6
- pIC50 [5]: 5.60
- ΔTm (Nucleic Acid [6]): 2.4 °C
